These results are taken from PMC2903386 (The Journal of Biological Chemistry, 2010).

Non-standard residues stand in square brackets, D forms with d. Residues, ends and D or L forms follow the SMILES beside them. *: point of attachment. X1 = CC[N+]1=C(C=CC=CC=C2N(CCCCCC(=O)NCCN3C(=O)CC(*)C3=O)c3ccc(S(=O)(=O)O)cc3C2(C)C)C(C)(C)c2cc(S(=O)(=O)[O-])ccc21; Ahx = NCCCCCC(=O)O

Series [1] in a line: Cleavage of Cy5-labeled ACPPs by tumor tissue extract. The class given is in vitro ADME, mouse. The conditions noted are these: 5 μM purified Cy5-labeled peptide, 2% tumor extract, 37 °C, 2 h, 16% Tricine gel. In outline: (§1)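 Fresh mouse tissue was gently homogenized in PBS on ice and spun at 14,000 × g for 1 min; the supernatant was used. 5 μM purified Cy5-labeled test peptide was incubated with 2% liver or tumor extract in PBS containing ZnCl2 at 37 °C for 2 h. Cleaved and uncleaved peptide were resolved on 16% Tricine gels and imaged by fluorescence.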

The target of another series is plasmin (Homo sapiens, UniProt P00747). Briefly: Cleavage by purified plasmin. The series is classed as in vitro ADME. Particulars: 5 μM purified Cy5-labeled peptide, 50 nM plasmin, 37 °C, 2 h, 16% Tricine gel. The procedure, abridged:
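Plasmin at 50 nM was incubated with 5 μM purified Cy5-labeled test peptide at 37 °C for 2 h, run alongside 2% tumor, liver or kidney extract digests. Products were resolved on 16% Tricine acrylamide gels and detected by Cy5 fluorescence imaging.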

The nature of series [2]: Tumor standardized uptake value. The class given is in vivo. Particulars: PyMT, mouse, iv, 10 nmol.
In a further series the test system is PyMT mammary tumors. Briefly: Fluorescence imaging contrast in PyMT tumor-bearing mice. Particulars: PyMT mice, fluorescence imaging 6 h after injection of 10 nmol. The series is classed as in vivo, mouse. In outline: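 PyMT transgenic mice bearing spontaneous mammary tumors were anesthetized with ketamine 80 mg/kg plus midazolam 5 mg/kg (1:1) and weighed. They were injected via the tail vein with Cy5 peptide: free peptide 100 μl of 100 μM (10 nmol) or albumin-reactive peptide 100 μl of 30 μM (3 nmol). Maestro imaging (ex 640 ± 24 nm, em >700 nm) was done at 6 h or 48 h, comparing tumor with adjacent normal tissue.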

A short description of series [3]: Cleavage of Cy5-labeled ACPP by liver tissue extract. The class given is in vitro ADME, mouse. Particulars: 5 μM purified Cy5-labeled peptide, 2% liver extract, 37 °C, 2 h, 16% Tricine gel. In outline: as §1

Sequence of plasmin (P00747 581-810 limits assumed): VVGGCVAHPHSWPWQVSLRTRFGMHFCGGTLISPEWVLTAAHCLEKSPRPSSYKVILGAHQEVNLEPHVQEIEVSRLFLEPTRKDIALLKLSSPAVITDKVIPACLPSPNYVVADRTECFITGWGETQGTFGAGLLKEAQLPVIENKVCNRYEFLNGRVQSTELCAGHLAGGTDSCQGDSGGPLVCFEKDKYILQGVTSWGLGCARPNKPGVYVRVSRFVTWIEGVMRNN
Sequence of plasmin (P00747 97-580 partner limits assumed): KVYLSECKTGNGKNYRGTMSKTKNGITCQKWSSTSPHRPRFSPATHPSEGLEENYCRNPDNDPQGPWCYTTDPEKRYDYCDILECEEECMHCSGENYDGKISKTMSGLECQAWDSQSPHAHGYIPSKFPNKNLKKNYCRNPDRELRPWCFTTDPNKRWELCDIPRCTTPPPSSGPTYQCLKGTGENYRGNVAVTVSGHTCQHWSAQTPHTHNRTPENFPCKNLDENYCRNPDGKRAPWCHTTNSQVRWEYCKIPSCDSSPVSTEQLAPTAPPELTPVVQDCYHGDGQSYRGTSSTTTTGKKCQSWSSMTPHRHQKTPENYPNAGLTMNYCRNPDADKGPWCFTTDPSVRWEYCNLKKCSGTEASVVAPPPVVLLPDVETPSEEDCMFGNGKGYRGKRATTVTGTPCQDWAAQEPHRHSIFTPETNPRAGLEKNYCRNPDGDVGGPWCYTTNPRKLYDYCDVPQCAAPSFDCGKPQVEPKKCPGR

Turning to `CC[N+]1=C(C=CC=CC=C2N(CCCCCC(=O)NCCN3C(=O)CC(SC[C@@H](NC(=O)[C@@H](CCCNC(=N)N)NC(=O)[C@@H](CCCNC(=N)N)NC(=O)[C@@H](CCCNC(=N)N)NC(=O)[C@@H](CCCNC(=N)N)NC(=O)[C@@H](CCCNC(=N)N)NC(=O)[C@@H](CCCNC(=N)N)NC(=O)[C@@H](CCCNC(=N)N)NC(=O)[C@@H](CCCNC(=N)N)NC(=O)[C@@H](CCCNC(=N)N)NC(=O)[C@H](CC(C)C)NC(=O)[C@H](CCCCNC(C)=O)NC(=O)[C@H](CC(C)C)NC(=O)[C@H](CCC(N)=O)NC(=O)[C@H](CC(C)C)NC(=O)[C@H](CCCNC(=N)N)NC(=O)CCCCCNC(=O)[C@@H](CCC(=O)O)NC(=O)[C@@H](CCC(=O)O)NC(=O)[C@@H](CCC(=O)O)NC(=O)[C@@H](CCC(=O)O)NC(=O)[C@@H](CCC(=O)O)NC(=O)[C@@H](CCC(=O)O)NC(=O)[C@@H](CCC(=O)O)NC(=O)[C@@H](CCC(=O)O)NC(=O)[C@H](N)CCC(=O)O)C(N)=O)C3=O)c3ccc(S(=O)(=O)O)cc3C2(C)C)C(C)(C)c2cc(S(=O)(=O)[O-])ccc21` (some centres unmarked) [RLQLK(Ac)L ACPP] (H-[dE][dE][dE][dE][dE][dE][dE][dE][dE][Ahx]RLQLK(Ac)L[dR][dR][dR][dR][dR][dR][dR][dR][dR][dC](X1)-NH2), the “cleavage by tumor extracts, comparison with parent (in words)” value in series [1] was “efficiently cleaved”. For the same compound, the “cleavage by plasmin (in words)” value on plasmin is “not cleaved”. This compound showed an SUV at 6 h in series [2] of 0.48 ± 0.04 SUV. In the series with PyMT mammary tumors, the “Tumor to non-tumor contrast, free peptide” value is “less than 3 fold”. For the same compound, the “cleavage by liver tissue extract compared with parent RLQLKL ACPP (in words)” value in series [3] is “significantly reduced”.
